Measurements gathered from unrelated publications.
Each line is one published result; the experiments were not run side by side.
Organism: Bacillus subtilis
Read-out: microbial growth

O=C(O)c1ccc(-n2cc(/C=N/N(c3ccccc3)c3ccccc3)c(-c3cccc(F)c3)n2)cc1
MIC (ATCC6623): 1.56 µg/mL

O=C1NC(=S)S/C1=C\c1c2ccccc2c(-c2ccc(N(c3ccccc3)c3ccccc3)cc2)c2ccccc12
MIC (broth dilution; ATCC6633): > 1000 µg/mL

CN[C@H](CC(C)C)C(=O)N[C@H]1C(=O)N[C@@H](CC(N)=O)C(=O)N[C@H]2C(=O)N[C@H]3C(=O)N[C@H](C(=O)N[C@H](C(=O)O)c4cc(O)cc(O)c4-c4cc3ccc4O)[C@H](O)c3ccc(c(Cl)c3)Oc3cc2cc(c3O[C@@H]2O[C@H](CO)[C@@H](O)[C@H](O)[C@H]2O[C@H]2C[C@](C)(N)[C@H](O)[C@H](C)O2)Oc2ccc(cc2Cl)[C@H]1O
MIC (broth dilution; BS01): 0.13 µg/mL

N#Cc1ccc(N/N=C/c2cn(-c3ccc(C(=O)O)cc3)nc2-c2ccc(F)cc2)cc1
MIC (ATCC6623): 25 µg/mL

CSc1ccc(/C=C/c2cc(/C=C3\Sc4ccccc4N3CCCN3CCCC3)c3ccccc3[n+]2C)cc1.[I-]
MIC (broth dilution; 168): 16 µg/mL

O=C(O)c1ccc(-n2cc(/C=N/Nc3ccc(Br)cc3)c(-c3cccc(F)c3)n2)cc1
MIC (ATCC6623): 12.5 µg/mL

CC1=NN(CNc2ccc(Cl)cc2)C(=O)C1=NNn1c(-c2ccccc2)nc2ccccc2c1=O
MIC (broth dilution; 24 h): 103 µM

O=C(Nc1ccc2c(c1)OC(F)(F)O2)Nc1ccc(Cl)c(C(F)(F)F)c1
MIC (168): 1 µM

O=C(O)c1cn(C2CC2)c2cc(N3CCNCC3)c(F)cc2c1=O
MIC (broth dilution; ATCC6633): 0.03 µg/mL

CCCCCCCCOC(=O)c1cc(O)c(O)c(O)c1
MIC (broth dilution; ATCC6633): 12.5 to 25 µM

O=C(O)c1ccc(-n2cc(/C=N/Nc3cccc(Cl)c3F)c(-c3cccc(F)c3)n2)cc1
MIC (ATCC6623): 1.56 µg/mL

O=C1NC(=S)S/C1=C\c1ccc(-c2ccc(N(c3ccccc3)c3ccccc3)cc2)cc1
MIC (broth dilution; ATCC6633): 1000 µg/mL

O=C(O)c1cn(C2CC2)c2cc(N3CCNCC3)c(F)cc2c1=O
MIC: 1.6 µg/mL

NC[C@H]1O[C@H](O[C@H]2[C@H](O)[C@@H](O[C@H]3O[C@H](CO)[C@@H](O)[C@H](N)[C@H]3O)[C@H](N)C[C@@H]2N)[C@H](O)[C@@H](O)[C@@H]1O
MIC: 2 to 4 µg/mL

CO[C@H]1O[C@H](COC(c2ccccc2)(c2ccccc2)c2ccccc2)[C@@H](OC(=O)c2ccc(C(C)(C)C)cc2)[C@H](OC(=O)c2ccc(C(C)(C)C)cc2)[C@H]1OC(=O)c1ccc(C(C)(C)C)cc1
MIC (broth dilution): 1.25 µg/mL

O=C(O)c1ccc(-n2cc(/C=N/Nc3ccc(Cl)cc3Cl)c(-c3cccc(F)c3)n2)cc1
MIC (ATCC6623): 1.56 µg/mL

Cc1cccc(NCc2ccc(Oc3ccccn3)cc2)c1
MIC: > 3.1 µg/mL

CC1(C)S[C@@H]2[C@H](NC(=O)[C@H](N)c3ccccc3)C(=O)N2[C@H]1C(=O)O
MIC (broth dilution; 168): 32 µg/mL

CCC[P+](/C=C(/c1ccccc1)c1cc(Cl)ccc1O)(CCC)CCC
MIC (21 h): > 40 µM

Cc1ccccc1NCc1ccc(Oc2ccccn2)cc1
MIC: 1.8 µg/mL
